From PubChem
MBD2 inh: inhibitors of MBD2 binding to methylated DNA, primary screen, biochemical, TR-FRET, DNA-binding domain, human. inhibition, % at 4.4 µM. 370,000 tested, 0.31% active. MBD2 binding to methylated oligonucleotide. Methyl-CpG-binding domain protein 2 (Homo sapiens), Q9UBB5; in the data active means inhibition above about 13%
Target sequence (Q9UBB5 whole entry, looked up, the tested form may be a part): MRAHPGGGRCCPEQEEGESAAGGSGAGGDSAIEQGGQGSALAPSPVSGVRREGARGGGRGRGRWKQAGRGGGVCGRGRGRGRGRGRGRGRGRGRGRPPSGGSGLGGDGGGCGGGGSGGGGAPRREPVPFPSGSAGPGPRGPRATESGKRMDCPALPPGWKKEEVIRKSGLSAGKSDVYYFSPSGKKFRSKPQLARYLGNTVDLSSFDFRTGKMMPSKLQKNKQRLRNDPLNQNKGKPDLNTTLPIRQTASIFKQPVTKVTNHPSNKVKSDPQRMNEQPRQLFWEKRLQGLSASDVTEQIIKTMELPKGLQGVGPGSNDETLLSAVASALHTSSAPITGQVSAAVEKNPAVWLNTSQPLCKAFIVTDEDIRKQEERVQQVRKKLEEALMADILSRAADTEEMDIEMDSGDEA
ASAP1 GAP inh: inhibitors of human ASAP1 ArfGAP activity, primary screen, biochemical, fluorescence polarization; ASAP1-stimulated ARF1 GTP hydrolysis, GDP FP detection; inhibition, % at 16.5 µM; 360,000 tested, 0.19% active; AID 624377, 2012; in the data active means inhibition above about 25%
ARFGAP1 inhibitor: inhibitors of rat ARFGAP1 GAP activity, primary screen, biochemical, fluorescence polarization, GDP tracer; inhibition, % at 16.5 µM; ADP-ribosylation factor GTPase-activating protein 1 (Rattus norvegicus), Q62848; Arfgap1-stimulated ARF1 GTP hydrolysis, GDP FP detection; 360,000 tested, 0.26% active;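 active means inhibition above a per-plate limit, mean inhibition of low control wells plus 3 SD, cut at about 25% in these data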
Target sequence (Q62848 1-136 limits assumed): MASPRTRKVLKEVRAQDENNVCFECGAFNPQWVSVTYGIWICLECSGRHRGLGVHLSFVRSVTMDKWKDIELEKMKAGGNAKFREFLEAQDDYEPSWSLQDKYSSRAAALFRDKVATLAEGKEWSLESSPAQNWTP
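Material: rat Arfgap1 GAP domain (His6, aa 1-136), purified enzyme. Also added: human ARF1(Δ1-17)-GTP substrate. Compound dosing: 16.5 µM single point, 1.26% DMSO. Timing: enzyme reaction 120 min at 25 °C after 20 min preincubation. Signal: GDP detection by fluorescence polarization. Read-out basis: percent inhibition of GAP-stimulated GDP formation, scaled between DMSO and no-Arfgap1 medians.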
TCR CD3 inh: inhibitors of human TCR-CD3 interaction, primary screen, biochemical, fluorescence, TAMRA-labeled TCR probe; T-cell receptor (TCR); inhibition, % at 9.4 µM; 360,000 tested, 0.37% active; AID 651800, 2012; in the data active means inhibition above about 19%;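 further: recombinant mutant TCR 2C K166C tagged with TAMRA read by polarization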
UHRF1 MBD2 ctr: UHRF1 methylated DNA binding inhibitors, primary screen, counter-screen for MBD2 inhibitor project, biochemical, TR-FRET, human UHRF1, single concentration; 370,000 tested, 0.75% active; UHRF1 binding to methylated oligo; AID 687016, 2013; inhibition, % at 4.4 µM; in the data active means inhibition above about 21%;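 further: UHRF1 SRA domain binding a hemimethylated CpG hairpin DNA probe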
LEDGF integ inh: blockers of LEDGF/p75-dependent integrase strand transfer – biochemical, TR-FRET, high throughput, primary screen. TR-FRET IN-LEDGF/p75 DNA integration, Eu/Cy5. inhibition, % at 3.7 µM. 370,000 tested, 0.64% active. AID 743269, 2014;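 active means inhibition above the screen-wide mean plus 3 SD, cut at about 13% in these data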;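 further: signal is the Cy5 over europium emission ratio at 671 and 618 nm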
Each line names hits and unclear results; the compound was inactive in the other large screens; ! = a repeat was not active. Compounds with a hit are over-represented: about 2% of the library has one in this group of screens.

O=C1c2cccnc2-c2ncccc21	none
C=C(C)Cn1c(N(CCO)Cc2ccccc2)nc2c1c(=O)[nH]c(=O)n2C	UHRF1 MBD2 ctr 84
CCN(C(=O)COC(=O)CNC(=O)c1sc2ccccc2c1Cl)C1CCCCC1	none
COc1ccccc1-c1c(C)nn2c(N3CCN(c4ccccc4OC)CC3)cc(C)nc12	UHRF1 MBD2 ctr 26
CCc1ccc(S(=O)(=O)/N=C2\C=C(Nc3ccc(C(=O)O)cc3)C(=O)c3ccccc32)cc1	LEDGF integ inh 29
Cc1cc(C(=O)Nc2cccnc2)on1	none
CN1CCN(c2ccc(NC(=O)c3ccc(-c4ccccc4F)o3)cc2)CC1	UHRF1 MBD2 ctr 37
O=C(/C=C/c1cccc(Br)c1)N1CCN(c2cccc(C(F)(F)F)c2)CC1	UHRF1 MBD2 ctr 24
COc1ccc(C2SCC(=O)N2c2ccccc2)cc1 (configuration not stated)	UHRF1 MBD2 ctr 22
CC(C)c1ccccc1NC(=O)[C@@H]1CCCN1S(=O)(=O)c1cccc2cccnc12	none (no result: ASAP1 GAP inh, ARFGAP1 inhibitor, TCR CD3 inh)
C=CCn1c(O)c(N=Nc2ccccc2O)c2ccccc21	none
CC1=NN(C(=O)c2ccccc2C)C(O)(c2ccc(Cl)cc2)C1 (configuration not stated)	none
CNc1cc(-c2cccc(C(=O)N3CCOCC3)c2)ncn1	none
CCN(CC)c1ccc(C=Nn2c(-c3ccc(F)cc3)n[nH]c2=S)c(O)c1	none (no result: ASAP1 GAP inh, ARFGAP1 inhibitor, TCR CD3 inh)
Cc1ccc(C2=C(c3ccc([N+](=O)[O-])cc3)C(=O)OC2)cc1C	none
COc1cc2c(cc1OC)C(SC)=NC1(CCCC1)C2	UHRF1 MBD2 ctr 27
COC(=O)C1CN(Cc2ccc(OC)cc2)CCS(=O)(=O)N1Cc1cn(Cc2ccc(OC)cc2)nn1 (configuration not stated)	none (no result: ASAP1 GAP inh, ARFGAP1 inhibitor, TCR CD3 inh)
COc1ccccc1-c1cnc(C(O)c2cc(Cl)cc(Cl)c2)[nH]1 (configuration not stated)	UHRF1 MBD2 ctr 22
N#C/C(=C\c1ccc(O)c([N+](=O)[O-])c1)c1nc2ccccc2s1	UHRF1 MBD2 ctr 26
COc1ccc(N2C(=O)CCC(C(=O)NCCCN3CCC(C)CC3)C2c2ccc(OC)c(OC)c2)cc1 (configuration not stated)	none
Cc1ccc(NC(=O)/C(=C\c2ccco2)NC(=O)c2ccco2)cc1	none
COc1ccccc1NC(=O)CSc1nc(O)c(Cc2ccccc2)c(=O)[nH]1	none
O=C(Nc1ccc(F)c(F)c1)C1CCN(S(=O)(=O)c2cccs2)CC1	UHRF1 MBD2 ctr 31
CCCCc1c(-c2ccccc2OC)ncn1CCc1cccc(F)c1	UHRF1 MBD2 ctr 56
CC(=O)c1ccc(OCC(=O)Nc2ccc3c(c2)CCC3)cc1	none
O=C(Cn1nnc(-c2ccccc2)n1)Nc1cccc(S(=O)(=O)N2CCOCC2)c1	UHRF1 MBD2 ctr 28.9
COc1ccccc1NS(=O)(=O)c1cccc(C(=O)N2CCCC2)c1	UHRF1 MBD2 ctr 43
C=C[C@H]1CN2CC[C@H]1C[C@@H]2[C@@H](O)c1ccnc2ccc(OC)cc12	UHRF1 MBD2 ctr 42!
O=C(Nc1nccs1)C1CCCN1S(=O)(=O)c1ccc(Cl)cc1 (configuration not stated)	UHRF1 MBD2 ctr 25
O=C(NCc1cccnc1)c1cccs1	UHRF1 MBD2 ctr 22
Cn1nc(C(C)(C)C)cc1N1C(=O)CCC1(C)C(=O)NCc1ccccc1 (configuration not stated)	none
COc1ccc(-c2cc(C#N)nc(N3CCNCC3)n2)cc1	ASAP1 GAP inh 53, ARFGAP1 inhibitor 75
O=C1CC(c2ccccc2)CC(O)=C1C=NC1CCCC1 (configuration not stated)	UHRF1 MBD2 ctr 48
COC(=O)Cc1[nH]n(-c2nc3ccccc3s2)c(=O)c1C(C)=O	none
CC(C)C[C@H](NC1(C(=O)NC2CCCCC2)CCN(C(=O)OC(C)(C)C)CC1)C(=O)NCCc1c[nH]c2ccccc12	none (no result: ASAP1 GAP inh, ARFGAP1 inhibitor, TCR CD3 inh)
O=C(Cn1nnc2ccccc2c1=O)NCCc1ccc(Cl)cc1Cl	UHRF1 MBD2 ctr 28
CCN(CC(=O)Nc1ccc(OC)cc1)C(=O)c1ccc(NS(=O)(=O)c2ccc(C(C)=O)cc2)cc1	UHRF1 MBD2 ctr 23
COCO[C@@H]1CC(CO)=C[C@H]2OCO[C@H]21	none (no result: ASAP1 GAP inh, ARFGAP1 inhibitor, TCR CD3 inh)
COc1cccc(CNc2nc(NC(C)C)nc3ccsc23)c1	none
N#Cc1ccc(/C=C2\CC3(OC(=O)c4ccc(F)cc4)CCCN2C3)cc1 (configuration not stated)	none (no result: ASAP1 GAP inh, ARFGAP1 inhibitor, TCR CD3 inh)
C=CCC1(CC=C)CCCN1C(=O)c1ccc2oc(CCCC)nc2c1	none
N#CCN1C(=O)NC2(CCCc3sccc32)C1=O (configuration not stated)	UHRF1 MBD2 ctr 94.2
CCCc1nc2c(Cl)cc(C(F)(F)F)cn2c1Cc1ccc(OC)cc1C	UHRF1 MBD2 ctr 22.3
Cc1ccc(/C=N\NC(=O)CN2CCN(S(=O)(=O)c3ccc(Br)cc3)CC2)s1	none (no result: ASAP1 GAP inh, ARFGAP1 inhibitor, TCR CD3 inh)
Cc1nc(SCc2ccc(F)cc2)n[nH]1	none
O=C(O)CCN(Cc1ccccc1)S(=O)(=O)c1ccccc1Cl	UHRF1 MBD2 ctr 22
CC(=O)NN1C(=O)c2ccccc2NC1c1ccccc1F (configuration not stated)	UHRF1 MBD2 ctr 63
COc1ccc(-c2cc(=O)c3c(O)cc(O)cc3o2)cc1	none
O=C(Nc1cccc(OCC(=O)N2CCOCC2)c1)c1cccc([N+](=O)[O-])c1	UHRF1 MBD2 ctr 33.9
CN(CC(=O)Nc1cccc(F)c1)C(=O)c1ccc(COc2ccccc2)o1	none
CCNC(=O)/C=C1\NC(C)(C)Cc2c1ccc1ccccc21	UHRF1 MBD2 ctr 22
CC[C@@]1(C(=O)OC)N[C@H](CN(C)C(=O)Nc2ccc(OC)cc2)[C@@H]2C(=O)N(C)C(=O)[C@@H]21	UHRF1 MBD2 ctr 22
O=S1(=O)c2ccccc2OC(COCc2ccccc2)CN1C1CC1 (configuration not stated)	UHRF1 MBD2 ctr 25.9
CCc1cc(C(=O)NNC(=O)CCN2CCN(c3ccccc3)CC2)sc1C	none
CN(c1ccccc1)S(=O)(=O)c1cc(C(=O)OCC(=O)c2c(N)n(C)c(=O)n(C)c2=O)ccc1Cl	none
COc1ccc(/C=N/NC(=O)C(=O)/C=C2\NC3(CCCC3)Cc3ccccc32)cc1	none
COc1cccc(C2c3c(oc4ccccc4c3=O)C(=O)N2CCCN2CCOCC2)c1OC (configuration not stated)	UHRF1 MBD2 ctr 50
O=c1cc(OCc2ccccc2)cc[nH]1	LEDGF integ inh 23.8
COc1ccc(C2C(C#N)=C(N)OC3=C2C(=O)CC(C)(C)C3)cc1 (configuration not stated)	none
